Experimental findings from ChEMBL document CHEMBL5678799 (Biochem J, 2009) are described below.

Series [1] addresses Sphingosine kinase 2 (Homo sapiens) (UniProt Q9NRA0). The series can be described thus: Inhibition of SPHK2 (unknown origin) assessed as remaining activity at 1 uM using sphingosine as substrate incubated for 30 mins in presence of ATP relative to control. The method in brief:
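SPHK2 reaction: 10 μM sphingosine, 1 μM ATP, 50 mM Tris/HCl pH 7.5, 200 mM KCl, 5 mM MgCl2, 1 mM EGTA, 1 mM DTT, 30 min at room temperature. Kinase-Glo Plus luminescence read-out. Percentage of control activity, triplicate.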

The target in series [2] is Casein kinase I isoform delta (Homo sapiens) (UniProt P48730). The series can be described thus: Inhibition of recombinant human N-terminal GST-tagged CK1delta (1 to 415 residues) expressed in Escherichia coli assessed as remaining activity at 1 uM using RRKDLHDDEEDEAMSITA as substrate incubated for 30 mins in presence of [gamma-33P]ATP by filter binding method relative to control. In outline: (§1)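 Robotic radiometric panel assay, 30 min at room temperature (21 °C), with 10 mM magnesium acetate. […] Compound at 1 or 10 µM. Residual activity expressed relative to compound-free control; triplicate average ± S.D.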

Series [3] has as its target T1, mTORC1 (Homo sapiens) (UniProt P42345+Q8N122+Q9BVC4). To be noted: HEK293, dose 30-1000 nM, time 30.0 min.
In series [4] the target is T1, mTORC1 (Homo sapiens). To be noted: HEK293, dose 30-1000 nM, time 30.0 min. This is another data set of the same source.
Series [5] deals with Ephrin type-A receptor 2 (Homo sapiens) (UniProt P29317). The series can be described thus: Inhibition of recombinant human N-terminal GST-tagged EPHA2 (591 to 976 residues) expressed in Escherichia coli assessed as remaining activity at 10 uM using Poly (Glu,Tyr) as substrate incubated for 30 mins in presence of [gamma-33P]ATP by filter binding method relative to control. In outline:
(§2)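 Run robotically for 30 min at 21 °C under linear conditions. Compound at 1 or 10 µM. Percentage activity remaining versus control without compound, triplicate mean ± S.D.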

For series [6], the target named is Insulin receptor (Homo sapiens) (UniProt P06213). The series can be described thus: Inhibition of recombinant human N-terminal His6-tagged IR (1001 to 1382 residues) expressed in baculovirus infected Sf21 cells assessed as remaining activity at 10 uM using KKSRGDYMTMQIG as substrate incubated for 30 mins in presence of [gamma-33P]ATP by filter binding method relative to control.

In series [7] the target is Phosphatidylinositol 3-kinase catalytic subunit type 3 (Homo sapiens) (UniProt Q8NEB9). The series can be described thus: Inhibition of VPS34 (unknown origin) assessed as remaining activity at 1 uM using phosphatidylinositol as substrate incubated for 60 mins in presence of ATP relative to control.
For series [8], the target named is Mitogen-activated protein kinase 13 (Homo sapiens) (UniProt O15264). The series can be described thus: Inhibition of recombinant human GST-tagged P38delta (1 to 365 residues) expressed in Escherichia coli assessed as remaining activity at 10 uM using MBP as substrate incubated for 30 mins in presence of [gamma-33P]ATP by filter binding method relative to control. The method in brief:
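Kinase panel run robotically at 21 °C for 30 min, linear in time and enzyme. […] Compound tested at 1 or 10 µM. Activity given as percentage of incubations without compound, mean of triplicates ± S.D.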

Series [9] has as its target Serine/threonine-protein kinase Nek6 (Homo sapiens) (UniProt Q9HC98). As to the kind of experiment: Inhibition of recombinant human His6-tagged NEK6 (8 to 313 residues) expressed in baculovirus infected Sf21 cells assessed as remaining activity at 1 uM using FLAKSFGSPNRAYKK as substrate incubated for 30 mins in presence of [gamma-33P]ATP by filter binding method relative to control. The method in brief: as §2

Series [10] deals with Insulin receptor (Homo sapiens) (UniProt P06213). As to the kind of experiment: Inhibition of recombinant human N-terminal His6-tagged IR (1001 to 1382 residues) expressed in baculovirus infected Sf21 cells assessed as remaining activity at 1 uM using KKSRGDYMTMQIG as substrate incubated for 30 mins in presence of [gamma-33P]ATP by filter binding method relative to control. The method in brief:
(§3)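 Panel assays were run for 30 min at 21 °C, within the linear range for time and enzyme. […] Results are percent activity remaining relative to compound-free control, averaged from triplicate ± S.D.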

The subject of the next series is MEF. The series can be described thus: Induction of cell cycle arrest in MEF cells assessed as accumulation at G1 phase at 3 uM incubated for 1 to 3 days by propidium iodide staining based flow cytometric analysis (reference value: 21.4 +/- 1.7%). In kind it is toxicity. To be noted: mouse, time 1-3 day.
Series [11] deals with Mitogen-activated protein kinase 12 (Homo sapiens) (UniProt P53778). The series can be described thus: Inhibition of recombinant human N-terminal GST-tagged P38gamma (1 to 367 residues) expressed in Escherichia coli assessed as remaining activity at 10 uM using MBP as substrate incubated for 30 mins in presence of [gamma-33P]ATP by filter binding method relative to control. The method in brief: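 Radiometric kinase panel run robotically at room temperature (21 °C) for 30 min, linear in time and enzyme. […] Activity is expressed as percent of control without compound, from triplicate determinations ± S.D.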

Series [12] has as its target T1, mTORC1 (Homo sapiens). To be noted: HEK293, dose 30.0 nM, time 30.0 min.
In series [13] the target is Mitogen-activated protein kinase 9 (Homo sapiens) (UniProt P45984). As to the kind of experiment: Inhibition of recombinant human N-terminal His6-tagged JNK2alpha2 (1 to 424 residues) expressed in baculovirus infected Sf21 cells assessed as remaining activity at 10 uM using ATF2 as substrate incubated for 30 mins in presence of [gamma-33P]ATP by filter binding method relative to control.

Series [14] deals with Fibroblast growth factor receptor 1 (Homo sapiens) (UniProt P11362). The series can be described thus: Inhibition of recombinant human N-terminal His6-tagged FGFR1 (400 to 820 residues) expressed in baculovirus infected Sf21 cells assessed as remaining activity at 10 uM using Poly(Glu,Tyr) as substrate incubated for 30 mins in presence of [gamma-33P]ATP by filter binding method relative to control. In outline:
as §3

The target in a further series is mTORC2 (Homo sapiens) (UniProt P42345+Q6R327+Q9BVC4+Q9BPZ7). To be noted: HEK293, dose 30-1000 nM, time 30.0 min.
In series [15] the target is Calcium/calmodulin-dependent protein kinase kinase 2 (Homo sapiens) (UniProt Q96RR4). As to the kind of experiment: Inhibition of recombinant human N-terminal GST-tagged CAMKKbeta (1 to 541 residues) expressed in Escherichia coli assessed as remaining activity at 1 uM using DGEFLRTSCGSPNYAARRR as substrate incubated for 30 mins in presence of [gamma-33P]ATP by filter binding method relative to control. In outline:
as §1

Activity calls are given as the source filed them. The calls are words filed in the database; no cut-off is given here.

Insulin receptor (Homo sapiens), sequence (P06213 28-758 limits assumed): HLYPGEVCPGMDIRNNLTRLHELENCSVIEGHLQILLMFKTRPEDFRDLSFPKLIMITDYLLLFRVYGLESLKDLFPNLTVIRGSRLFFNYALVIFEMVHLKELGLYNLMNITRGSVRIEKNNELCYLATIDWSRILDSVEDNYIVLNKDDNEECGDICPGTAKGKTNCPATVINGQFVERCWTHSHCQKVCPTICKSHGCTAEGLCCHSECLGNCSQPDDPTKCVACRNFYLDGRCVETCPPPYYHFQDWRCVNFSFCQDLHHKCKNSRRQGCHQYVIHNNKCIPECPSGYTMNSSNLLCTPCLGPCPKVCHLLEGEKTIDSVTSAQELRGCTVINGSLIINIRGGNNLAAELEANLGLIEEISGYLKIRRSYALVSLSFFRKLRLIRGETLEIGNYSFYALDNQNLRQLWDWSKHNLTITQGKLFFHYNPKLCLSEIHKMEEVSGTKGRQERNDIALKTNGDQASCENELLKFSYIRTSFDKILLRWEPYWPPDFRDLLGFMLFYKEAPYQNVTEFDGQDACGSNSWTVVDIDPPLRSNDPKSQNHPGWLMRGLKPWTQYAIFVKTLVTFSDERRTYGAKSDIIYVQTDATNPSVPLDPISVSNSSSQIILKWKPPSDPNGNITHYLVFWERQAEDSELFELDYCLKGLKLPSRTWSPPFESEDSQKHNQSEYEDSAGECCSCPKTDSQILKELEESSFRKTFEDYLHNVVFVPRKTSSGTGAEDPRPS
Insulin receptor (Homo sapiens), sequence (P06213 763-1382 limits assumed): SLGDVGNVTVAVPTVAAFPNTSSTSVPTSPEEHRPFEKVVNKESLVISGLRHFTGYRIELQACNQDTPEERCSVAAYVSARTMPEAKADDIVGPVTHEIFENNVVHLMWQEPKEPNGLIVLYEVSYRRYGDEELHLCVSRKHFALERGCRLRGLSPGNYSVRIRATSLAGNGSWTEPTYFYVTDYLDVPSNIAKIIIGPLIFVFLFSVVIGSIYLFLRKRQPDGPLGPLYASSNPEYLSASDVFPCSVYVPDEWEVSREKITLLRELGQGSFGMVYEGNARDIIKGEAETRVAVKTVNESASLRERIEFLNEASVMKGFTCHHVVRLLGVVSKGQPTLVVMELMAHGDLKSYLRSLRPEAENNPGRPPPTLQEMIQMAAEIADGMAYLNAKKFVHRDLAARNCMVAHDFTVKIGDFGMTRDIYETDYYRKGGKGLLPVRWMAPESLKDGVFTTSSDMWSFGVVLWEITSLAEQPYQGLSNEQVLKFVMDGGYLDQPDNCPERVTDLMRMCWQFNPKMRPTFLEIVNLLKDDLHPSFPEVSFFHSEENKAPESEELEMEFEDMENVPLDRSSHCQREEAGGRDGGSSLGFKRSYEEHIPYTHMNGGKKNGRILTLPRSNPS
Mitogen-activated protein kinase 13 (Homo sapiens), sequence (O15264 whole entry, the tested form may be a part): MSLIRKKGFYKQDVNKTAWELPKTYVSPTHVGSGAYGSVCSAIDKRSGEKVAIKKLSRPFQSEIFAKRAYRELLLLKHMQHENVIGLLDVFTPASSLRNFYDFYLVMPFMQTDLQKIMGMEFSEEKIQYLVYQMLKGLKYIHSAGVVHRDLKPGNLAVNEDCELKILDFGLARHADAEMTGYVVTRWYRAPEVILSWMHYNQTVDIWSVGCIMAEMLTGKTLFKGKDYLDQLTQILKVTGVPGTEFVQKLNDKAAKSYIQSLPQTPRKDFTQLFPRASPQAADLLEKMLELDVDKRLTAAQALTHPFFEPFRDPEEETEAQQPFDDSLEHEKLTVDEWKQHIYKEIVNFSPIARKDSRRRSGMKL
Casein kinase I isoform delta (Homo sapiens), sequence (P48730 whole entry, looked up, the tested form may be a part, canonical isoform): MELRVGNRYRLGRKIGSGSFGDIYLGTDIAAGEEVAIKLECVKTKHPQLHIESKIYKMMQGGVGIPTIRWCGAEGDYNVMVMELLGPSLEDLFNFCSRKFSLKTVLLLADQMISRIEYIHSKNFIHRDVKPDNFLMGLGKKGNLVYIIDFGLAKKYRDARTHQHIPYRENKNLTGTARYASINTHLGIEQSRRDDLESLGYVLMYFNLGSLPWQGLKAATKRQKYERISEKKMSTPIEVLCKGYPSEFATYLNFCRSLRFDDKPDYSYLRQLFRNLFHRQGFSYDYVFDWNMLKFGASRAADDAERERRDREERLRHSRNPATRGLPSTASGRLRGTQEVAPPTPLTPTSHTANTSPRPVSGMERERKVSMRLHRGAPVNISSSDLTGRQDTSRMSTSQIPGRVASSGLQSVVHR
Calcium/calmodulin-dependent protein kinase kinase 2 (Homo sapiens), sequence (Q96RR4 2-588 limits assumed): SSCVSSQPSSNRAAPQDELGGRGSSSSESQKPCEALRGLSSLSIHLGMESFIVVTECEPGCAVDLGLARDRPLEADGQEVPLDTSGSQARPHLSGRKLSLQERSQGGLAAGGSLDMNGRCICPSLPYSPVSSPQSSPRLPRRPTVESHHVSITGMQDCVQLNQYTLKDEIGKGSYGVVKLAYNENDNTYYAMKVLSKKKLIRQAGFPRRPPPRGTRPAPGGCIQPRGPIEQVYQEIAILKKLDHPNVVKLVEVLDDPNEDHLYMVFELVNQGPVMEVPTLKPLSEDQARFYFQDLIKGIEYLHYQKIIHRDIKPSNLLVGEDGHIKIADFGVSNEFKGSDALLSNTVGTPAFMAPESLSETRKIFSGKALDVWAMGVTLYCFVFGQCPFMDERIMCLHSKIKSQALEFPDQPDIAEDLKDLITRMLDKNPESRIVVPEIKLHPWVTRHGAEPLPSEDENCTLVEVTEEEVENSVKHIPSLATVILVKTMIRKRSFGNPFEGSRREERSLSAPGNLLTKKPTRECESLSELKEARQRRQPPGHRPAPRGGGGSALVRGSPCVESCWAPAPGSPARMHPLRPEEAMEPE
Ephrin type-A receptor 2 (Homo sapiens), sequence (P29317 whole entry, the tested form may be a part): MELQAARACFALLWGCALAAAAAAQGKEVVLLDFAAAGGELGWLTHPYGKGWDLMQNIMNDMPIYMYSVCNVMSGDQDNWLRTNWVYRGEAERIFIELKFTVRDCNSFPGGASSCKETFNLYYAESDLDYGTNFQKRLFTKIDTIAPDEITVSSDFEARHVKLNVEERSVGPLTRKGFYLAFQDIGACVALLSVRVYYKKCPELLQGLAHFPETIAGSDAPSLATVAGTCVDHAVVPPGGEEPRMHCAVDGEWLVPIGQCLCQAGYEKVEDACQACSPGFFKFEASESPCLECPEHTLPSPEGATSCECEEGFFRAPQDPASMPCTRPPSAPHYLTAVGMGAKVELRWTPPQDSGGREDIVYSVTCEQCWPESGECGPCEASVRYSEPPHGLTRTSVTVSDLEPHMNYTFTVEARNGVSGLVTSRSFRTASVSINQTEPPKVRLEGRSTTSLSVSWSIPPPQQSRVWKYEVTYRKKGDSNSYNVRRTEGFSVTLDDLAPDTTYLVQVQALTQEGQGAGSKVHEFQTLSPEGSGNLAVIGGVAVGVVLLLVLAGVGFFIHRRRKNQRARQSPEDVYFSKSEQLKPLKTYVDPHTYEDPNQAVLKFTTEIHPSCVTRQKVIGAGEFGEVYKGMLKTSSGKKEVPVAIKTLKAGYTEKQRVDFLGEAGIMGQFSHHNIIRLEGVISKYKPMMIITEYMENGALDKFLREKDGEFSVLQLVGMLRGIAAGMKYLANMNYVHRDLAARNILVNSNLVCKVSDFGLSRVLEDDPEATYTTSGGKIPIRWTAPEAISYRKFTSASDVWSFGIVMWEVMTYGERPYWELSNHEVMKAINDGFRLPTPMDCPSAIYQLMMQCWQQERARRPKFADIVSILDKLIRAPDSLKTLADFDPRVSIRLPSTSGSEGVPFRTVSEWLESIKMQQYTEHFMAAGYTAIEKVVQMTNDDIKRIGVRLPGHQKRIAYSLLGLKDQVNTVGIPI
Phosphatidylinositol 3-kinase catalytic subunit type 3 (Homo sapiens), sequence (Q8NEB9 whole entry, the tested form may be a part): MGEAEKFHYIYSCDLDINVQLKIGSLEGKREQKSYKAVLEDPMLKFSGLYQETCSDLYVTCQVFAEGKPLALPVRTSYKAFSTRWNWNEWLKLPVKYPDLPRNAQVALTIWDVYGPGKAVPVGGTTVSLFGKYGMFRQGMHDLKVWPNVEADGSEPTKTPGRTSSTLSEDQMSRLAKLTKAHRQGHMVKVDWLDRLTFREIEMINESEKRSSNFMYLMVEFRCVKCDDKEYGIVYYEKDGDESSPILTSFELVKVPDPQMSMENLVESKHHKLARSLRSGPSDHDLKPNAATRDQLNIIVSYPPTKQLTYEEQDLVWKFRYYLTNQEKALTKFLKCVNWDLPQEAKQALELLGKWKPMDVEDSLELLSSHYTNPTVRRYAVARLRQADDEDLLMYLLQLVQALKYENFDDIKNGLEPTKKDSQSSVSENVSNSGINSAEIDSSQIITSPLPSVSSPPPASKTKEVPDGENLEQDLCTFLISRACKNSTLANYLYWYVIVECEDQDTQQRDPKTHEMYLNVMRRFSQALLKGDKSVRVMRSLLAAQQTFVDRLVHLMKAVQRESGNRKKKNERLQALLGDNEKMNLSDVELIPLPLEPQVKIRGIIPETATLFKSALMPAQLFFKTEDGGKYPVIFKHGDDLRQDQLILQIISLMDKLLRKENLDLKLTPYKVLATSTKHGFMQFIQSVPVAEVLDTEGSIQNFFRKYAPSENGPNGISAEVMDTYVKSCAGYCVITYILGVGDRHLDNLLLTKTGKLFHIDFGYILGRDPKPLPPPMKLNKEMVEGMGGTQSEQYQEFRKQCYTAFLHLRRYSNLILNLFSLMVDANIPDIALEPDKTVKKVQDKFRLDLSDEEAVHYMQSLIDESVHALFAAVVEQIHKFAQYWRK
Mitogen-activated protein kinase 9 (Homo sapiens), sequence (P45984 whole entry, looked up, the tested form may be a part): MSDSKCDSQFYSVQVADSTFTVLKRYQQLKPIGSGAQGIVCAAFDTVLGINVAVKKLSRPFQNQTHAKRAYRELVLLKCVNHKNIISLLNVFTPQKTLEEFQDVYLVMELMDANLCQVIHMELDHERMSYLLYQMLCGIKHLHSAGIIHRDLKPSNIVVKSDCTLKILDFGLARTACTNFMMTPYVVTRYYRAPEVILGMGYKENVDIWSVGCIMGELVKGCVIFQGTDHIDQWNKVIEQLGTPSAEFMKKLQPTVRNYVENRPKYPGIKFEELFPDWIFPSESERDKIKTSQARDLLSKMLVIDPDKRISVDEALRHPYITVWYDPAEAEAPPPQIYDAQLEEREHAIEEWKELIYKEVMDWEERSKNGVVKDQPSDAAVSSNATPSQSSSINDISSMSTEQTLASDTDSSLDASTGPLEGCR

Consider `COc1ccc(-c2ccc3c(N4CCOCC4)nc(N4C[C@@H](C)O[C@@H](C)C4)nc3n2)cc1CO` [Ku-0063794], for which the Activity was 119% in series [1]; 112% in series [2]; 96% in series [5]; 67% in [6]; 101% in series [7]; 87% in series [8]. Also, the Activity in [9] turned out to be 74%; in series [10], 81%; with MEF it was 42.4%; in [11] it was 91%; in [13], 103%; in series [14] it was 87%. Moreover, in series [15], the Activity is 108%. For the same molecule, the inhibition result at mTORC1 (Homo sapiens) [3] and on mTORC2 (Homo sapiens) was “Active” in each case. Besides, the inhibition entry is “Dose-Dependent Effect” at mTORC1 (Homo sapiens) [4] and 50% at mTORC1 (Homo sapiens) [12].
